The subject of data set [1] is ScGT1. The data set is described as follows: Antiprion activity against scrapie prion protein-infected mouse ScGT1 cells assessed as accumulation of PrPSc at 1 uM after 5 days by Western blotting. It is filed as cell-based. Put shortly: (§1)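 ScGT1 cells in DMEM with 10% FBS were split 1:10 into Petri dishes and grown 2 days at 37 °C, 5% CO2. Non-toxic compound concentrations (10 nM–2 μM) were then added. After 5 days, cell proteins were extracted, quantified, proteinase K-digested and western-blotted. PK-resistant PrPSc was quantified by densitometry. EC50 is half-maximal inhibition. Values are mean of three experiments with SD.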
A general note: In western blotting, separated proteins are transferred to a membrane and probed.

Data set [2] is described as follows: Cytotoxicity against mouse ScGT1 cells assessed as cell viability at 1 uM after 5 days by calcein-AM assay. Conditions: read-out: Activity. It counts as cell-based. Put shortly: (§2)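 ScGT1 cells in DMEM with 10% FBS were plated at 25000 cells/well. Compounds were dissolved in DMSO, diluted in PBS and added at 10 nM–10 μM. Cells were incubated 5 days at 37 °C, 5% CO2. Viability was read by calcein-AM fluorescence as average percent viable cells versus untreated control. Values are mean of three experiments with SD.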

In data set [3] the test system is ScGT1. As to the kind of experiment: Antiprion activity against scrapie prion protein-infected mouse ScGT1 cells assessed as accumulation of PrPSc at 0.2 uM after 5 days by Western blotting. It is filed as cell-based. Put shortly: as §1
Data set [4] is described as follows: Cytotoxicity against mouse ScGT1 cells assessed as cell viability at 0.2 uM after 5 days by calcein-AM assay. Conditions: read-out: Activity. It counts as cell-based. Put shortly:
as §2

Data set [5] in a line: Antioxidant activity in mouse ScGT1 cells assessed as inhibition of ROS formation at 1 uM after 3 hrs by TBARS assay. It counts as functional. To be noted: ScGT1, 3 h. Put shortly: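 ScGT1 cells were treated at 1 μM, and lipid hydroperoxides and aldehydes were measured by the TBARS assay. Results are expressed as average percent TBARS of treated cells versus untreated cells. A water-soluble vitamin E derivative served as positive control. Values are mean ± SD, n = 3.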

A short description of data set [6]: Inhibition of scrapie prion protein-mediated lag phase prion fibril formation after 72 hrs by amyloid seeding assay. A digest of the protocol: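 In vitro amyloid seeding assay of recombinant PrP fibril formation, with compounds at 2 μM. The read-out is lag phase in hours, compared against an untreated control. Significance was tested by Student's t-test, n = 4.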

Data set [7] can be described thus: Antiprion activity against scrapie prion protein-infected mouse ScGT1 cells assessed as accumulation of PrPSc after 5 days by Western blotting. It is filed as cell-based. To be noted: ScGT1, 120 h. A digest of the protocol:
as §1

Data set [8] is described as follows: Cytotoxicity against mouse ScGT1 cells assessed as cell viability at EC50 after 5 days by calcein-AM assay. It counts as cell-based. Conditions: read-out: INH. Put shortly:
as §2

As to `O=C1C=C(NCCCNc2ccnc3cc(Cl)ccc23)C(=O)c2ccccc21`, the inhibition (as a rule, the change of the read-out against control, counted positive when it falls) with ScGT1 [1] was determined as 2.9%. For the same compound, the viability at 120 h, 1 µM in data set [2] was 94.3%.

For the compound `COc1ccc2nc3cc(Cl)ccc3c(NCCCNCCCNC3=CC(=O)C(NCCCNCCCNc4c5ccc(Cl)cc5nc5ccc(OC)cc45)=CC3=O)c2c1`, the inhibition in the data set on ScGT1 [3] is 5.4%. Besides, the viability at 120 h, 0.2 µM in data set [4] was 65.8%. The viability at 120 h, 1 µM in data set [2] was 1.5%.

On to `O=C1C=C(NCCNc2c3c(nc4ccccc24)CCCC3)C(=O)C=C1NCCNc1c2c(nc3ccccc13)CCCC2`, for which, in the data set on ScGT1 [1], the inhibition amounted to 7.1%. Further, in data set [2], the viability at 120 h, 1 µM was 108%.

Consider `COc1ccc2nccc(NCCCNC3=CC(=O)C(NCCCNc4ccnc5ccc(OC)cc45)=CC3=O)c2c1`, for which the inhibition with ScGT1 [1] stood at 4.7%. Moreover, the viability at 120 h, 1 µM in data set [2] is 87.2%.

Consider `Cc1c(C)c2c(c(C)c1O)CCC(C)(C(=O)O)O2` (configuration not stated) [TROLOX], for which the inhibition at 1 µM in data set [5] worked out at 71%.

Compound `O=C1C=C(NCCCNCCCNc2ccnc3cc(Cl)ccc23)C(=O)C=C1NCCCNCCCNc1ccnc2cc(Cl)ccc12` gave a TIME in data set [6] of 40 h. Moreover, the inhibition at 1 µM in data set [5] was 83%. In the data set with ScGT1 [1], the inhibition came out at 49.1%. In data set [7], the EC50 – broadly, the concentration that produces a half-maximal response – came to 1200 nM. In data set [8], the viability at 120 h is 91.3%. For the same compound, the viability at 120 h, 1 µM in data set [2] is 105%.

In data set [6], `O=C1C=C(NCCCNc2ccnc3cc(Cl)ccc23)C(=O)C=C1NCCCNc1ccnc2cc(Cl)ccc12` showed a TIME of 53 h. In addition, the inhibition at 1 µM in data set [5] was found to be 83%. Moreover, the inhibition with ScGT1 [1] was 85.5%. Further, the EC50 in data set [7] amounted to 730 nM. For the same compound, the viability at 120 h in data set [8] is 99.6%. Also, the viability at 120 h, 1 µM in data set [2] is 100%.

In turn, `O=C1C=C(NCCCNc2c3c(nc4cc(Cl)ccc24)CCCC3)C(=O)C=C1NCCCNc1c2c(nc3cc(Cl)ccc13)CCCC2` showed a TIME in data set [6] of 57 h. In data set [5], the inhibition at 1 µM came out at 69%. Further, in the data set with ScGT1 [1], the inhibition was determined as 105%. Further, the EC50 in data set [7] is 170 nM. Besides, the viability at 120 h in data set [8] is 102%. For the same compound, the viability at 120 h, 1 µM in data set [2] is 78.6%.

For the compound `O=C1C=C(NCCNc2ccnc3cc(Cl)ccc23)C(=O)C=C1NCCNc1ccnc2cc(Cl)ccc12`, the inhibition in the data set on ScGT1 [1] stood at 6.2%. In addition, the viability at 120 h, 1 µM in data set [2] is 115%.

`COc1ccc2nc3cc(Cl)ccc3c(NCCNC3=CC(=O)C(NCCNc4c5ccc(Cl)cc5nc5ccc(OC)cc45)=CC3=O)c2c1`: the inhibition in the data set on ScGT1 [3] was determined as 3.1%. In addition, the viability at 120 h, 0.2 µM in data set [4] is 80.1%. Moreover, the viability at 120 h, 1 µM in data set [2] is 18.2%.

As to `COc1ccc2nc3cc(Cl)ccc3c(NCCCNC3=CC(=O)C(NCCCNc4c5ccc(Cl)cc5nc5ccc(OC)cc45)=CC3=O)c2c1`, the TIME in data set [6] stood at 45 h. Moreover, the inhibition at 1 µM in data set [5] was determined as 83%. Moreover, the inhibition with ScGT1 [1] is 89.7%. Further, in data set [7], the EC50 came out at 680 nM. For the same compound, in data set [8], the viability at 120 h was 75.2%. Further, the viability at 120 h, 1 µM in data set [2] is 65.5%.

With `O=C1C=C(NCCCNCCCNc2c3c(nc4ccccc24)CCCC3)C(=O)C=C1NCCCNCCCNc1c2c(nc3ccccc13)CCCC2`, the inhibition with ScGT1 [1] worked out at 3.4%. The viability at 120 h, 1 µM in data set [2] is 95.4%.

`COc1ccc2nc3cc(Cl)ccc3c(NCCCN3CCN(CCCNc4c5ccc(Cl)cc5nc5ccc(OC)cc45)CC3)c2c1` came in with a TIME in data set [6] of 55 h. Moreover, the inhibition at 1 µM in data set [5] amounted to 93%. Besides, the inhibition with ScGT1 [1] was found to be 102%. The EC50 in data set [7] amounted to 320 nM. The viability at 120 h in data set [8] is 92.4%. Besides, in data set [2], the viability at 120 h, 1 µM is 75.6%.

Values taken from ChEMBL document CHEMBL1275403 (J Med Chem, 2010).
